Data taken from ChEMBL document CHEMBL1154307, “Eucalmaidins A-E, (+)-oleuropeic acid derivatives from the fresh leaves of Eucalyptus maideni” (J Nat Prod, 2009).
Calls of active or inactive are those of the source. The rule behind the calls is not given here.

How the values were obtained:
Human alphaherpesvirus 1 = assay: Antiviral activity against HSV1 infected in african green monkey Vero cells assessed as inhibition of virus-induced cytopathic effect after 3 days by crystal violet staining; assay type: functional
In short: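 Vero cells grown 24 h in 24-well plates, then infected with 30 PFU HSV-1 together with serial sample dilutions in DMEM containing 2% FBS, adjusted to pH 7.2 with NaHCO3 and Hepes. Overlay medium held 1% methylcellulose. After 3 days, cells were fixed with formalin, stained with crystal violet, and plaques counted. The concentration giving 100% plaque reduction versus untreated infected control was read from graphic plots.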

[1] = Cytotoxicity against african green monkey Vero cells after 3 days by MTT assay; assay type: cell-based; conditions: chlorocebus sabaeus, read-out: MNCC
In short: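 Confluent Vero monolayers were exposed in triplicate to serial sample dilutions in DMEM with 2% FBS (pH 7.2) for 3 days. MTT was then added for 4 h and the formazan dissolved in DMSO. OD was read at 540 and 630 nm against untreated control. The maximal noncytotoxic concentration was taken as the highest concentration showing no cytotoxic effect.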

SMILES	inhibition (Human alphaherpesvirus 1)	MNTC at 72 h [1] [µM]	Concentration giving 100% plaque reduction (IC100) (Human alphaherpesvirus 1) [mM]
COc1cc([C@@H]2c3cc(O)c(OC)cc3C[C@H](CO)[C@H]2CO[C@@H]2O[C@H](CO)[C@@H](O)[C@H](O)[C@H]2O)ccc1O	inactive	380	–
CC(C)(O)C1CC=C(C(=O)O)CC1 (racemic)	inactive	> 1090	–
Nc1nc2c(ncn2COCCO)c(=O)[nH]1 [ACYCLOVIR]	–	–	0.0043
Cc1cc(=O)c2c(O)cc(O[C@@H]3O[C@H](COC(=O)C4=CC[C@H](C(C)(C)O)CC4)[C@@H](O)[C@H](O)[C@H]3O)cc2o1 [CYPELLOCARPA C]	inactive	> 380	–
CC(C)(O)[C@H]1CC=C(C(=O)OC[C@H]2O[C@@H](Oc3cc(C(=O)O)cc(O)c3O)[C@H](O)[C@@H](O)[C@@H]2O)CC1 [CYPELLOCARPIN A]	inactive	30	–
CC1(O)CC(=O)c2c(O)cc(O[C@@H]3O[C@H](COC(=O)C4=CC[C@H](C(C)(C)O)CC4)[C@@H](O)[C@H](O)[C@H]3O)cc2O1 (stereo partly specified) [CYPELLOCARPIN B]	inactive	20	–
CC(C)(O)[C@H]1CC=C(C(=O)OC[C@H]2O[C@@H](O)[C@H](O)[C@@H](O)[C@@H]2O)CC1 [EUCALMAIDIN A]	inactive	> 580	–
CC(C)(O)[C@H]1CC=C(C(=O)OC[C@H]2O[C@@H](Oc3c(O)cc(C(=O)O)cc3O)[C@H](O)[C@@H](O)[C@@H]2O)CC1 [EUCALMAIDIN B]	inactive	400	–
COc1cc(C(=O)O)cc(OC)c1O[C@@H]1O[C@H](COC(=O)C2=CC[C@H](C(C)(C)O)CC2)[C@@H](O)[C@H](O)[C@H]1O [EUCALMAIDIN C]	inactive	380	–
O=c1c(O)c(-c2ccc(O)c(O)c2)oc2cc(O)cc(O)c12 [QUERCETIN]	–	< 20	0.33
C[C@@H]1O[C@@H](Oc2c(-c3ccc(O)c(O)c3)oc3cc(O)cc(O)c3c2=O)[C@H](O)[C@H](O)[C@H]1O [QUERCITRIN]	inactive	10	–
